# Calls of active or inactive are those of the source. The calls are words filed in the database; no cut-off is given here.
# Columns and labels:
# Staphylococcus aureus [1] = experiment: Antimicrobial activity against methicillin-resistant Staphylococcus aureus clinical isolate 1088064 by CLSI-based broth microdilution assay; format: functional
# Enterococcus faecalis = experiment: Antimicrobial activity against vancomycin-susceptible Enterococcus faecalis ATCC 29212 assessed as bacterial growth inhibitions by CLSI protocol based microdilution method
# Staphylococcus aureus [2] = experiment: Antimicrobial activity against methicillin-resistant Staphylococcus aureus ATCC 700699 assessed as bacterial growth inhibitions by CLSI protocol based microdilution method; format: functional
# Staphylococcus aureus [3] = experiment: Antimicrobial activity against methicillin-resistant Staphylococcus aureus clinical isolate 1089106 by CLSI-based broth microdilution assay; format: functional
# Staphylococcus aureus [4] = experiment: Antibacterial activity against methicillin resistant Staphylococcus aureus ATCC 700699 persisters assessed as reduction in viability at 16 times MIC by colony counting method; format: functional, organism-based
# How it was run: (§1)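 Stationary-phase S. aureus from overnight CAMHB culture (35 °C, 200 rpm), washed thrice in PBS, diluted to ~5 × 10^8 CFU/ml. Incubated with antibiotic at 35 °C, 200 rpm. Aliquots taken at set times, washed, serially diluted in PBS, drop-plated (6 × 6) on TSA with 5% sheep blood. Colonies counted after 18–20 h at 35 °C. Triplicates.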
# Enterococcus faecium [5] = experiment: Antimicrobial activity against vancomycin-resistant Enterococcus faecium clinical isolate 1100440 by CLSI-based broth microdilution assay; format: functional
# Enterococcus faecium [6] = experiment: Antimicrobial activity against vancomycin-resistant Enterococcus faecium clinical isolate 1094112 by CLSI-based broth microdilution assay; format: functional
# Enterococcus faecium [7] = experiment: Antimicrobial activity against vancomycin-resistant Enterococcus faecium clinical isolate 1091720 by CLSI-based broth microdilution assay; format: functional
# Enterococcus faecium [8] = experiment: Antimicrobial activity against vancomycin-resistant Enterococcus faecium clinical isolate 1088051 by CLSI-based broth microdilution assay; format: functional
# Staphylococcus aureus [9] = experiment: Antimicrobial activity against methicillin-resistant Staphylococcus aureus clinical isolate 1088610 by CLSI-based broth microdilution assay; format: functional
# Staphylococcus aureus [10] = experiment: Antimicrobial activity against methicillin-resistant Staphylococcus aureus clinical isolate 1088888 by CLSI-based broth microdilution assay; format: functional
# Enterococcus faecium [11] = experiment: Antimicrobial activity against vancomycin-resistant Enterococcus faecium clinical isolate 1091282 by CLSI-based broth microdilution assay; format: functional
# Staphylococcus aureus [12] = experiment: Antimicrobial activity against methicillin-sensitive Staphylococcus aureus clinical isolate 1088626 by CLSI-based broth microdilution assay; format: functional
# Staphylococcus aureus [13] = experiment: Antibacterial activity against vancomycin-intermediate susceptible Staphylococcus aureus ATCC 25923 assessed as bacterial growth inhibition by measuring fold increase in MIC between 8 passages by broth dilution method; format: functional
# Staphylococcus aureus [14] = experiment: Antimicrobial activity against antibiotic-resistant Staphylococcus aureus BM-2312 assessed as bacterial growth inhibitions by CLSI protocol based microdilution method; format: functional
# Enterococcus faecium [15] = experiment: Antimicrobial activity against vancomycin-resistant Enterococcus faecium clinical isolate 1088925 by CLSI-based broth microdilution assay; format: functional
# Staphylococcus aureus [16] = experiment: Antimicrobial activity against methicillin-sensitive Staphylococcus aureus clinical isolate 1088105 by CLSI-based broth microdilution assay; format: functional
# Enterococcus faecium [17] = experiment: Antimicrobial activity against vancomycin-resistant Enterococcus faecium clinical isolate 1091563 by CLSI-based broth microdilution assay; format: functional
# Enterococcus faecium [18] = experiment: Antimicrobial activity against vancomycin-resistant Enterococcus faecium clinical isolate 1089544 by CLSI-based broth microdilution assay; format: functional
# Enterococcus faecium [19] = experiment: Antimicrobial activity against vancomycin-resistant Enterococcus faecium ATCC 700221 assessed as bacterial growth inhibitions by CLSI protocol based microdilution method; format: functional
# Enterococcus faecium [20] = experiment: Antimicrobial activity against vancomycin-resistant Enterococcus faecium clinical isolate 1088228 by CLSI-based broth microdilution assay; format: functional
# Staphylococcus aureus [21] = experiment: Antibiofilm activity against Staphylococcus aureus UAMS-1 assessed as destruction catheter-associated biofilm formation measured after 48 hrs (reference value: 1.53 x 10^8); format: functional
# How it was run: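 Plasma-coated catheters colonised for 24 h at 37 °C with gentle shaking, starting from ~1 × 10^7 CFU of MSSA UAMS-1 in biofilm medium (TSB plus glucose and NaCl). […] Medium renewed at 24 h. Catheters (n = 3) sonicated at 48 h and plated on TSA for CFU per catheter.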
# Enterococcus faecium [22] = experiment: Antimicrobial activity against vancomycin-resistant Enterococcus faecium clinical isolate 1088168 by CLSI-based broth microdilution assay; format: functional
# Staphylococcus aureus [23] = experiment: Antimicrobial activity against Staphylococcus aureus ATCC 29213 assessed as inhibition of cell wall synthesis at 8 times MIC measured by liquid scintillation counter; format: functional
# How it was run: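 Early-exponential S. aureus ATCC 29213 resuspended in M9 minimal medium. Drug added at 8x MIC, pre-incubated 30 min at 37 °C. [14C]N-acetylglucosamine (0.4 µCi/reaction) added, 45 min at 37 °C. Stopped with 8% SDS, heated 95 °C for 30 min, spotted onto nitrocellulose filters, washed with 0.1% SDS. Counted by liquid scintillation. Triplicate.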
# Staphylococcus aureus [24] = experiment: Antimicrobial activity against methicillin-susceptible Staphylococcus aureus ATCC 25923 assessed as bacterial growth inhibitions by CLSI protocol based microdilution method; format: functional
# Staphylococcus aureus [25] = experiment: Antimicrobial activity against methicillin-sensitive Staphylococcus aureus ATCC 29213 by CLSI-based broth microdilution assay; format: functional
# Staphylococcus aureus [26] = experiment: Antibacterial activity against methicillin resistant Staphylococcus aureus ATCC 700699 persisters assessed as reduction in viability at 64 times MIC by colony counting method; format: functional, organism-based; how it was run: as §1
# Bacillus subtilis = experiment: Antimicrobial activity against Bacillus subtilis ATCC 6623 assessed as bacterial growth inhibitions by CLSI protocol based microdilution method; format: functional
# How it was run: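 Broth microdilution starting at 50 µg/ml with 2-fold serial dilutions; run in triplicate.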
smiles,measurement,setting,value
CN[C@H](CC(C)C)C(=O)N[C@H]1C(=O)N[C@@H](CC(N)=O)C(=O)N[C@H]2C(=O)N[C@H]3C(=O)N[C@H](C(=O)N[C@H](C(=O)O)c4cc(O)cc(O)c4-c4cc3ccc4O)[C@H](O)c3ccc(c(Cl)c3)Oc3cc2cc(c3O[C@@H]2O[C@H](CO)[C@@H](O)[C@H](O)[C@H]2O[C@H]2C[C@](C)(N)[C@H](O)[C@H](C)O2)Oc2ccc(cc2Cl)[C@H]1O [VANCOMYCIN],MIC,Staphylococcus aureus [1],64 µg/mL
same,MIC,Enterococcus faecalis,3.12 µg/mL
same,MIC,Staphylococcus aureus [2],3.12 µg/mL
same,MIC,Staphylococcus aureus [3],64 µg/mL
same,Activity,Staphylococcus aureus [4],inactive
same,MIC,Enterococcus faecium [5],> 64 µg/mL
same,MIC,Enterococcus faecium [6],> 64 µg/mL
same,MIC,Enterococcus faecium [7],64 µg/mL
same,MIC,Enterococcus faecium [8],64 µg/mL
same,MIC,Staphylococcus aureus [9],64 µg/mL
same,MIC,Staphylococcus aureus [10],> 64 µg/mL
same,MIC,Enterococcus faecium [11],> 64 µg/mL
same,MIC,Staphylococcus aureus [12],0.25 µg/mL
same,Activity,Staphylococcus aureus [13],inactive
same,MIC,Staphylococcus aureus [14],0.78 µg/mL
same,MIC,Enterococcus faecium [15],> 64 µg/mL
same,MIC,Staphylococcus aureus [16],0.25 µg/mL
same,MIC,Enterococcus faecium [17],64 µg/mL
same,MIC,Enterococcus faecium [18],> 64 µg/mL
same,MIC,Enterococcus faecium [19],> 50 µg/mL
same,MIC,Enterococcus faecium [20],> 64 µg/mL
same,Activity,Staphylococcus aureus [21],1.16 10^7CFU
same,MIC,Enterococcus faecium [22],> 64 µg/mL
same,inhibition (INH),Staphylococcus aureus [23],87.3%
same,MIC,Staphylococcus aureus [24],0.78 µg/mL
same,MIC,Staphylococcus aureus [25],0.25 µg/mL
same,Activity,Staphylococcus aureus [26],inactive
same,MIC,Bacillus subtilis,0.19 µg/mL
